In all, about 2,500 compounds went through this assay and about 1,200 (48%) were called active. The set was probably picked from earlier hits. The list shows a part of the results. Values without a mark were called inactive.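 Rule for the calls: active = mean activation above the low control average plus 3 SD, as set in the primary screen (cut at about 12% in these data); inactive = the rest.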
Each compound was assayed against Troponin I, cardiac muscle (Homo sapiens) + Troponin T, cardiac muscle (Homo sapiens) + Troponin C, slow skeletal and cardiac muscles (Homo sapiens) (UniProt P19429+P45379+P63316) (assay: cardiac RTF calcium sensitivity activators, confirmation, biochemical, IANBD-TnC fluorescence, triplicate (AID 504383;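 note: 0% = DMSO at 0.472 mM calcium and 100% = DMSO at 2.9 mM calcium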)). Conditions: IANBD-labeled cardiac RTF, Ca2+ sensitivity fluorescence; at 7.2 µM; stronger effect = higher value; scaled from EC20 to saturating calcium; tested at EC20 calcium, 0.472 mM.
Outline: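 material = labelled regulated thin filaments | probe or stimulus = Ca2+ 0.472 mM, EC20 level | dosing = single nominal compound dose of 7.2 µM | schedule = 15 min at 25 °C | signal = fluorescence intensity of labelled filaments | evaluation = fluorescence gain scaled between EC20 and EC100 calcium controls | benchmarks = low control EC20 calcium, high control EC100 calcium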
For `O=C(CCc1ccc(S(=O)(=O)NCCc2ccccc2)cc1)N1CCN(Cc2ccc3c(c2)OCO3)CC1`, the activation was 1.31%.
For `CCC(=O)N1CCN(c2nc(C)nc3sc(C)c(C)c23)CC1`, the activation was 4.34%.
Work on `COc1ccccc1NC(=O)CC(=O)CSc1nnc(-c2ccc(C)cc2)n1-c1ccccc1` yielded an activation of 3.38%.
`COc1ccc(CC(=O)NNC(=O)c2ccncc2)cc1` was tested, and the activation was 8.9%.
For `O=C(Nc1ccc(C(=O)N2CCOCC2)cc1)Nc1cccc(Cl)c1`, the activation was 47.5% (active).
For `Cc1ccc(C(=O)NCC(=O)OCC(=O)N(CC(C)C)c2c(N)n(Cc3ccccc3)c(=O)[nH]c2=O)cc1`, the activation was 8.28%.
Work on `CCOC(=O)Cc1csc(N(C)C)n1` yielded an activation of 10.1%.
In the case of `CCCC(=O)Nc1ccc(-c2cnc(-c3ccc(NC(=O)CCC)cc3)nc2)cc1`, the activation is reported as 13.5% (active).
`O=C(c1ccccc1)c1ccccc1C(=O)c1ccccc1` was tested, and the activation was 12.7% (active).
In the case of `COC(=O)c1c(=O)n(O)c2ccc(OC)cc2[n+]1[O-]`, the activation is reported as 16.1% (active).
With `COC(=O)CSc1nc2c(c(=O)n(C)c(=O)n2C)n1CCCc1ccccc1` the activation was 147% (active).
For `CCN(CC)c1ccc2cc(S(=O)(=O)c3ccc(Cl)cc3)c(=O)oc2c1`, the activation was 372% (active).
`CCn1cc(/C=C/c2cc[n+](C)cc2)c2ccccc21` was tested, and the activation was 12.4% (active).
Compound `O=c1[nH]c2ccc(N=Cc3c(O)ccc4cc(Br)ccc34)cc2[nH]1` has an activation of 0.37%.
With `COc1ccccc1N1CCN(C(=O)c2ccc(Cn3c(=O)[nH]c4ccsc4c3=O)cc2)CC1` the activation was 125% (active).
In the case of `COc1ccc(C2=NS(=O)(=O)N(C)C(C(=O)NC3CCCC3)=C2)cc1`, the activation is reported as -1.79%.
Work on `CCOC(=O)c1c(NC(=S)N2CCN(C)CC2)sc2c1CCN(C(=O)OCC)C2` yielded an activation of 7.96%.
In the case of `O=C(NN1C(=O)/C(=C/c2ccc(O)cc2)SC1=S)c1cccc(O)c1`, the activation is reported as 12.5% (active).
Compound `O=C(Cn1c2[n+](c3ccc(C(F)(F)F)cc31)CCCCC2)Nc1ccccc1` has an activation of 0.79%.
With `CC(Sc1nnc(NCc2ccccc2)s1)C(=O)Nc1ccc2c(c1)C(=O)c1ccccc1C2=O` (stereo unspecified) the activation was 137% (active).
Compound `O=C(O)C1=C[C@H](c2ccccc2)C[C@H](OCc2ccc(CO)cc2)O1` has an activation of 1.76%.
`CSC1=NSC2=NC(=O)/C(=C/c3coc4ccccc4c3=O)C(=N)N12` showed an activation of 3.64%.
`COC(=O)c1cc(N2CCN(C)CC2)nc2ccccc12` gave an activation of 9.59%.
With `N#C/C(=C\c1c[nH]c2ccccc12)C(=O)Nc1ncc(Cc2ccc(Cl)cc2Cl)s1` the activation was 30.3% (active).
With `O=C1c2cccc3cc([N+](=O)[O-])cc(c23)C(=O)N1CCN1CCCC1` the activation was 8.4%.
For `C#CCN1c2ccccc2Sc2cccnc21`, the activation was 13.6% (active).
`O=C(/C=C/c1ccccc1[N+](=O)[O-])Nc1cccnc1` showed an activation of 5.57%.
Work on `O=c1oc2cc(O)ccc2cc1-c1nc2c(s1)CCc1ccccc1-2` yielded an activation of 7.71%.
With `O=C(Cc1ccc(Cl)cc1)NNS(=O)(=O)c1ccc([N+](=O)[O-])cc1` the activation was 275% (active).
For `Cc1cc(N/C=C\c2nnnn2-c2ccc(F)cc2)no1`, the activation was 979% (active).
With `NC(=O)c1ccc(NC(=O)COC(=O)c2c3c(nc4ccccc24)/C(=C\c2ccc4c(c2)OCO4)CCC3)cc1` the activation was 11.7% (active).
With `Cc1cn(COC/C=C/c2ccccc2)c(=O)[nH]c1=O` the activation was 81.1% (active).
With `CCOC(=O)/C(=C/C1=CC(=C/N(C)C)/C(=O)O1)C(C)=O` the activation was 87.4% (active).
Work on `O=C(Cn1ncc2c3ccccc3n(Cc3cccc(Cl)c3)c2c1=O)NCC1CCCO1` (stereo unspecified) yielded an activation of 5.86%.
For `O=C(c1ccccc1)c1ccc(O)cc1O`, the activation was 89.6% (active).
In the case of `CCOC(=O)/C(=C/C=C1\Sc2ccccc2N1CC)C(C)=O`, the activation is reported as 190% (active).
In the case of `CCCc1ccc(C(=O)NNc2cc(Cl)ccc2Cl)cc1`, the activation is reported as 1.21%.
`COc1ccccc1/C=C/CN1CCC(CO)(Cc2ccccc2)CC1` was tested, and the activation was 11.1%.
For `N#C/C(=C\c1ccc(-c2ccccc2C(=O)O)o1)c1nc2ccccc2[nH]1`, the activation was 14.2% (active).
For `CN(C)c1ccc(/C=C/c2cc[n+](C)c3ccccc23)cc1`, the activation was 6.25%.
For `C=CCn1c(C)c(C(C)=O)c(N2CCN(c3ccccc3)CC2)nc1=S`, the activation was 74.9% (active).
Work on `CCOC(=O)COc1c(Cl)cc(C2NC(=S)NC(c3ccccc3)=C2C(C)=O)cc1OC` (stereo unspecified) yielded an activation of 10.2%.
In the case of `COc1ccc(CC(=O)N(C)Cc2cccc(F)c2)cc1S(=O)(=O)N1CCOCC1`, the activation is reported as 12.3% (active).
`O=C(/C=C(O)/C=C/c1ccc(O)cc1)/C=C/c1ccc(O)cc1` was tested, and the activation was 10.7%.
With `CC(=O)c1nnn(-c2nc(N3CCCC3)nc(N(c3ccccc3)c3ccccc3)n2)c1C` the activation was 5.27%.
For `O=C/C(=C\Nc1ccc(S(=O)(=O)CCO)cc1)c1nc2cc(Cl)ccc2o1`, the activation was 65% (active).
With `COc1ccc(C)cc1NC(=O)C12CCC(C)(C(=O)O1)C2(C)C` (stereo unspecified) the activation was 26.8% (active).
In the case of `Cc1ccc(CNC(=O)CC(C)S(=O)(=O)c2ccc3c(c2)NC(=O)CS3)o1` (stereo unspecified), the activation is reported as 354% (active).
For `CC(OC(=O)/C(C#N)=C/c1ccc(N(C)C)cc1)C(=O)N(C)c1ccccc1` (stereo unspecified), the activation was 17.5% (active).
`CCc1ccc(Nc2n[n+](-c3ccccc3)c(-c3ccc(N(CC)CC)cc3)s2)cc1` gave an activation of 5.32%.
Compound `N#C/C(=C/c1ccc(N2CCOCC2)o1)C(=O)N1CCOCC1` has an activation of 10.1%.

— PubChem BioAssay AID504383 (The Scripps Research Institute Molecular Screening Center, 2011)
